The values that follow come from paper PMC8771160 (Oncology Reports, 2022).

For one data set, the system named is HBL6. Put plainly: Cell proliferation assay. The conditions noted are these: KSHV (+) cell line HBL6, 24 h. Type of data set: cell-based. A digest of the protocol:
(§1)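 PEL lines, KSHV-negative B-lymphoma lines or PBMCs were seeded at 1×10^4 cells/well and cultured with or without test compound at 37°C for 24 h. Cell Count Reagent SF was added (10 µl to 90 µl suspension) for 2 h at 37°C, and OD was read at 450 nm. Viability is expressed as % of untreated cells.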

Another data set deals with BC3. In words: Cell proliferation assay. Type of data set: cell-based. The following applies: KSHV (+) cell line BC3, 24 h. In a few lines: as §1
The test system of another data set is HIV RT. The conditions noted are these: cited from earlier work.
The next data set concerns HCV NS5B. The conditions noted are these: cited from earlier work.
In another data set the test system is Ramos. Put plainly: Cell proliferation assay. The class given is cell-based. The conditions noted are these: KSHV (−) cell line Ramos, 24 h. A digest of the protocol:
as §1

Another data set relates to DG75. In words: Cell proliferation assay. Type of data set: cell-based. The following applies: KSHV (−) cell line DG75, 24 h. In a few lines:
as §1

In data set [1] the test system is cancer cell proliferation. The following applies: cited from earlier work.
Data set [2] has as its system KSHV-uninfected B cell lines. In words: Cell proliferation assay, KSHV-uninfected B cell lines as a group. Type of data set: cell-based. The following applies: 6.25 and 12.5 µM, 24 h. In a few lines: as §1
The next data set relates to BCBL1. Put plainly: Cell proliferation assay. The following applies: KSHV (+) cell line BCBL1, 24 h. Type of data set: cell-based. In a few lines: as §1
For data set [3], the system named is influenza virus endonuclease. The following applies: cited from earlier work.

One may read the CC50 as the concentration at which the toxic effect on the cells reaches its halfway point. A low value points to greater toxicity to the cells.

On to “1,1,1′,1′-tetramethyl [60]fullerenodipyrrolidinium diiodide [Derivative #1]”, for which the CC50 with HBL6 is 19.7 µM; in the data set with BC3 it was 15.5 µM; in the data set on Ramos it was 24.9 µM; in the data set with DG75 it was 23.4 µM; in the data set on BCBL1 it was over 25 µM. Besides, in the data set on HIV RT, the “HIV RT inhibitory activity” value was “displayed HIV RT inhibitory activity”. The “HCV NS5B inhibitory activity” value in the data set on HCV NS5B is “inhibiting”. The cancer cell proliferation entry in [1] is “suppressed cancer cell proliferation”. The “viability of DG75 and Ramos cells compared with the controls” value in data set [2] is given as “increased the viability”. Moreover, the “influenza virus endonuclease inhibitory activity” value in data set [3] is on record as “inhibitory activities”.
